Measurements collected from several papers.
Each line is one published result; the experiments were not run side by side.
CA9: Carbonic anhydrase 9 (CA9, Homo sapiens, UniProt Q16790)
PRSS1: Serine protease 1 (PRSS1, Bos taurus, UniProt P00760)
SIRT5: NAD-dependent protein deacylase sirtuin-5, mitochondrial (SIRT5, Homo sapiens, UniProt Q9NXA8)
HCK: Tyrosine-protein kinase HCK (HCK, Homo sapiens, UniProt P08631)
PKN1: Serine/threonine-protein kinase N1 (PKN1, Homo sapiens, UniProt Q16512)
PADI4: Protein-arginine deiminase type-4 (PADI4, Homo sapiens, UniProt Q9UM07)

SMILES	target	effect on	mode	technique	time	pH	IC50
CCOCc1nc(O)c(-c2nnc(Cc3ccc(Cl)cn3)o2)c(O)c1-c1c(OC)cccc1OC	Beta-1 adrenergic receptor (ADRB1, Homo sapiens, UniProt P08588)	ligand displacement	–	radioligand	–	–	> 30000 nM
COC(=O)C1CCCCN1C(=O)c1cccc(NC(=O)CSc2ccc(S(N)(=O)=O)cc2)c1 (stereo not drawn)	CA9	enzyme activity	inhibitor	–	–	–	91 nM
COc1cc(/C=N/n2c(C)nc3ccc(Br)cc3c2=O)ccc1O	PRSS1	enzyme activity	inhibitor	–	–	–	46400 nM
CC[C@@H](C(=O)Nc1ccc(C(N)=O)c(F)c1)n1cc(OC)c(-c2cc(Cl)ccc2-n2cc(C(F)(F)F)nn2)cc1=O	Urokinase-type plasminogen activator (PLAU, Homo sapiens, UniProt P00749)	enzyme activity	inhibitor	–	–	–	> 10000 nM
N#C/C(=C\c1ccc(-c2cc(Cl)ccc2Cl)o1)C(=O)Nc1cccc2ncccc12	SIRT5	enzyme activity	inhibitor	HPLC	–	–	> 100000 nM
CN(C)Cc1ccc(N2CCN(C(=O)c3ccc(Cl)c(S(N)(=O)=O)c3)CC2)nc1	CA9	enzyme activity	inhibitor	–	–	–	5700 nM
COc1ccc(C2=NN(C3CCCCCC3)C(=O)[C@@H]3CC=CC[C@H]23)cc1-c1ccc(C(=O)NCC(N)=O)cc1 (relative stereo)	3',5'-cyclic-AMP phosphodiesterase 4C (PDE4C, Homo sapiens, UniProt Q08493)	enzyme activity	inhibitor	–	–	–	1000 nM
Cc1nc2ccc(Br)cc2c(=O)n1/N=C/c1ccc(C(=O)O)cc1	PRSS1	enzyme activity	inhibitor	–	–	–	213000 nM
CN1CCN(c2ccc(Nc3ncc4cc(C#N)c(=O)n(C5CCCC5)c4n3)cc2)CC1	Ribosomal protein S6 kinase alpha-6 (RPS6KA6, Homo sapiens, UniProt Q9UK32)	enzyme activity	inhibitor	–	–	–	101 nM
CN/C(=N/CCSCc1nc[nH]c1C)NC#N	Solute carrier family 22 member 7 (SLC22A7, Homo sapiens, UniProt Q9Y694)	transporter uptake	inhibitor	–	–	–	22000 nM
CC(C)C(=O)Nc1ccc(C(=O)N2CCC(C(=O)Nc3ccc(S(N)(=O)=O)cc3)CC2)cc1	CA9	enzyme activity	inhibitor	–	–	–	37.2 nM
CC(C)C[C@H](NC(=O)[C@H]1O[C@@H]1C(=O)O)C(=O)NCCCCN=C(N)N	Cathepsin L2 (CTSV, Homo sapiens, UniProt O60911)	enzyme activity	inhibitor	–	–	–	5.41 nM
CNC(=O)c1cc2c(Oc3ccc(NC(=O)C4(C(=O)Nc5ccc(F)cc5)CC4)cc3)ccnc2cc1OC	HCK	enzyme activity	inhibitor	radiometric	–	–	24 nM
Cc1nc2ccc(Cl)cc2c(=O)n1NC(=O)CCl	PRSS1	enzyme activity	inhibitor	–	–	–	97900 nM
O=C(O)c1ccc(-c2c[nH]c3ncc(-c4ccccc4)cc23)cc1C1CCCC1	PKN1	enzyme activity	inhibitor	–	–	–	220 nM
O=C(NO)c1ccc(CN(c2cnccn2)c2cnccn2)cc1	SIRT5	enzyme activity	inhibitor	–	–	–	> 10000 nM
NS(=O)(=O)c1ccc(NC(=O)COC(=O)C(=Cc2cccs2)c2cccs2)cc1	CA9	enzyme activity	inhibitor	–	–	–	322 nM
C[C@@H](N)[C@H]1CC[C@H](C(=O)Nc2ccncc2)CC1	PKN1	enzyme activity	inhibitor	–	–	–	743 nM
NS(=O)(=O)c1ccc(NC2=NC(=O)/C(=C\c3ccc(C(=O)O)cc3)S2)cc1	CA9	enzyme activity	inhibitor	–	–	–	122 nM
O=C(Nc1ccncc1)c1cc2ccccc2o1	Amine oxidase [flavin-containing] B (MAOB, Homo sapiens, UniProt P27338)	enzyme activity	inhibitor	fluorescence	–	–	6900 nM

SMILES	target	effect on	mode	technique	time	pH	IC50
COc1cc2c(c(OC)c1OC)-c1c(cc3c(c1OC)OCO3)C[C@H](C)[C@](C)(O)[C@H]2OC(=O)c1ccccc1	Cytochrome P450 3A5 (CYP3A5, Homo sapiens, UniProt P20815)	enzyme activity	inhibitor	–	15 min	pH 7.4	370 nM
CC(C)c1cc(CNc2nc(Nc3cc(C4CC4)[nH]n3)cc(N3CCN(C)CC3)n2)on1	PKN1	enzyme activity	inhibitor	–	–	–	20 nM
CC1Cc2c(-c3cn(C)nn3)cccc2N1Cc1ccoc1C(=O)Nc1ccc(S(N)(=O)=O)cc1 (stereo not drawn)	CA9	enzyme activity	inhibitor	–	–	–	11.2 nM
CCc1ccc(/C=N/n2c(C)nc3ccc(C)cc3c2=O)s1	PRSS1	enzyme activity	inhibitor	–	–	–	224000 nM
Cc1cc(C(=O)N2CCN(Cc3nc(-c4ccc(Cl)cc4)no3)CC2)ccc1S(N)(=O)=O	CA9	enzyme activity	inhibitor	–	–	–	81 nM
CCCC[C@H](NC(=O)C1CN(C)C1)c1ncc(-c2cc3ccccc3nc2OC)[nH]1	Histone deacetylase 9 (HDAC9, Homo sapiens, UniProt Q9UKV0)	enzyme activity	inhibitor	–	–	–	> 30000 nM
Cc1c[nH]c2nc(Nc3ccc(N4CCN(C)CC4)c(F)c3)nc(-c3cccc(CC#N)c3)c12	PKN1	enzyme activity	inhibitor	–	–	–	187 nM
CCNC(=O)[C@H](CCCNC(=N)CCl)NC(=O)c1ccccc1	PADI4	enzyme activity	inhibitor	–	–	–	4100 nM
CC1Cc2cc(-c3cn(C)nn3)ccc2N1Cc1ccoc1C(=O)Nc1ccc(S(N)(=O)=O)cc1 (stereo not drawn)	CA9	enzyme activity	inhibitor	–	–	–	132 nM
COc1ccc2c(Oc3ccc4c(C(=O)Nc5ccccc5N)cccc4c3)ccnc2c1	Inward rectifier potassium channel 2 (KCNJ2, Homo sapiens, UniProt P63252)	ion current	inhibitor	–	–	–	> 10000 nM
CCn1c(-c2nc3ccc(C(=O)N4CCCC(N)C4)cc3n2C)cc2ccccc21 (stereo not drawn)	PADI4	ligand displacement	–	FP	–	–	> 100000 nM
CN1CCC(Nc2nc(Nc3ccc(Oc4ccccc4)cc3)c3c(=O)[nH]cc(Br)c3n2)CC1	PKN1	enzyme activity	inhibitor	–	–	–	101 nM
O=c1c(O)c(-c2ccc(O)c(O)c2)oc2cc(O)cc(O)c12	Sulfotransferase 1A1 (SULT1A1, Homo sapiens, UniProt P50225)	enzyme activity	inhibitor	–	–	–	529 nM
CN1CCN(Cc2ccc(-c3cnc4[nH]cc(-c5ccc6[nH]ccc6c5)c4c3)cc2)CC1	PKN1	enzyme activity	inhibitor	–	–	–	178 nM
Cc1cnc(-c2ccc(-c3ccc(NC(=O)Nc4c(F)cc(F)cc4F)cc3F)c3c2C(=O)NC3)[nH]1	HCK	enzyme activity	inhibitor	–	–	–	2.5 nM
Cc1cc(Nc2cc(CN3CCOCC3)c3nc(C)c(Cc4ccc(Cl)cc4F)n3n2)n[nH]1	PKN1	enzyme activity	inhibitor	–	–	–	4070 nM
Cc1nc2ccccc2c(=O)n1NC(=O)CSc1nc2ccccc2c(=O)n1-c1ccccc1	PRSS1	enzyme activity	inhibitor	–	–	–	3730 nM
CC1(COc2ccc3c(c2)ncn3-c2ccc3cccc(N4CCC(N)CC4)c3n2)COC1	PKN1	enzyme activity	inhibitor	–	–	–	22 nM
NS(=O)(=O)c1ccc(CCNC(=O)Nc2ccc(NC(=O)c3ccc(Cl)cc3)cc2)cc1	CA9	enzyme activity	inhibitor	–	–	–	96 nM
